In brackets after ≈: the same amount, converted by molar mass. Activity calls are given as the source filed them. No cut-off for these calls is given here.
Tests used:
Type in all cases: functional
[1] = system: Mycobacterium tuberculosis; experiment: Antimycobacterial activity against Mycobacterium tuberculosis H37Rv after 45 days
Summary of the method: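 Canetti proportion method. Compound in DMSO is added to Löwenstein–Jensen egg medium before coagulation (30 min, 85 °C), tested at three levels plus a lower one where needed. Tubes are inoculated with H37Rv at 10⁵ cells/ml and incubated 45 days at 37 °C. Colony counts versus drug-free control give percentage inhibition.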

Bacillus subtilis = experiment: Antibacterial activity against Bacillus subtilis ATCC 6633 at 50 mg/ml after 24 hrs by agar diffusion test; details: for zone of inhibition at 50000 µg/mL: ATCC 6633, 24 h, read-out: DIZ
Summary of the method: (§1)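 Agar diffusion: wells in agar filled with […] DMSO solution of compound at various concentrations; diameter of clear zone around application point measured. Bacteria grown 24 h at 37 °C on nutrient agar. Compounds first screened at 50 mg/ml; those active then tested at lower concentrations. Bracketed value = lowest concentration (mg/ml) giving zone >11 mm, reported only if activity retained at ≤1.25 mg/ml.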

Bacillus = experiment: Antibacterial activity against Bacillus idosus B 241 at 50 mg/ml after 24 hrs by agar diffusion test; details: for zone of inhibition at 50000 µg/mL: B 241, 24 h, read-out: DIZ; summary of the method: as §1
Priestia megaterium = experiment: Antibacterial activity against Bacillus megaterium NRRL 1353895 at 50 mg/ml after 24 hrs by agar diffusion test; details: for zone of inhibition at 50000 µg/mL: NRRL 1353895, 24 h, read-out: DIZ; summary of the method: as §1
Bacillus mycoides = experiment: Antibacterial activity against Bacillus mycoides DSMZ 274 at 50 mg/ml after 24 hrs by agar diffusion test; details: for zone of inhibition at 50000 µg/mL: DSMZ 274, 24 h, read-out: DIZ; summary of the method: as §1
Bacillus cereus = experiment: Antibacterial activity against Bacillus cereus ATCC 11778 at 50 mg/ml after 24 hrs by agar diffusion test; details: for zone of inhibition at 50000 µg/mL: ATCC 11778, 24 h, read-out: DIZ; summary of the method: as §1
Acinetobacter johnsonii = experiment: Antibacterial activity against Acinetobacter johnsonii ATCC 17909 at 50 mg/ml after 24 hrs by agar diffusion test; details: for zone of inhibition at 50000 µg/mL: ATCC 17909, 24 h, read-out: DIZ; summary of the method: as §1
Staphylococcus aureus = experiment: Antibacterial activity against Staphylococcus aureus NRRL B 313 at 50 mg/ml after 24 hrs by agar diffusion test; details: for zone of inhibition at 50000 µg/mL: NRRL B 313, 24 h, read-out: DIZ
Summary of the method: (§2)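 Agar diffusion: bacteria grown 24 h at 37 °C on nutrient agar. Wells in the agar are filled with […] of compound solution in DMSO at various concentrations. The diameter of the clear zone around the application point is measured. Bracketed values give the lowest concentration (mg/ml) that produces a zone >11 mm. A first screen is run at 50 mg/ml.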

Micrococcus luteus [2] = experiment: Antibacterial activity against Sarcina lutea ATCC 9341 at 50 mg/ml after 24 hrs by agar diffusion test; details: for zone of inhibition at 50000 µg/mL: ATCC 9341, 24 h, read-out: DIZ; summary of the method: as §2
Micrococcus luteus [3] = experiment: Antibacterial activity against Micrococcus luteus ATCC 9631 at 50 mg/ml after 24 hrs by agar diffusion test; details: for zone of inhibition at 50000 µg/mL: ATCC 9631, 24 h, read-out: DIZ; summary of the method: as §1
Escherichia coli = experiment: Antibacterial activity against Escherichia coli ATCC 8739 at 50 mg/ml after 24 hrs by agar diffusion test; details: for zone of inhibition at 50000 µg/mL: ATCC 8739, 24 h, read-out: DIZ; summary of the method: as §1
Candida tropicalis = experiment: Antifungal activity against Candida tropicalis ATCC 20336 at 50 mg/ml after 72 hrs by agar diffusion test; details: for zone of inhibition at 50000 µg/mL: ATCC 20336, 72 h, read-out: DIZ
Summary of the method: (§3)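 Agar diffusion: yeasts grown on yeast peptone dextrose agar and fungi on potato dextrose agar. Wells are filled with […] of compound solution in DMSO at various concentrations, and the clear-zone diameter is measured. Bracketed values give the lowest concentration (mg/ml) that produces a zone >11 mm. A first screen is run at 50 mg/ml.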

Saccharomyces cerevisiae = experiment: Antifungal activity against Saccharomyces cerevisiae ATCC 9763 at 50 mg/ml after 72 hrs by agar diffusion test; details: for zone of inhibition at 50000 µg/mL: ATCC 9763, 72 h, read-out: DIZ; summary of the method: as §3
Penicillium chrysogenum = experiment: Antifungal activity against Penicillium chrysogenum CECT 2802 at 50 mg/ml after 72 hrs by agar diffusion test; details: for zone of inhibition at 50000 µg/mL: CECT 2802, 72 h, read-out: DIZ; summary of the method: as §3

Row | Compound | MIC [1] [µM] | diameter of the inhibition zone (DIZ) (Bacillus subtilis) | diameter of the inhibition zone (DIZ) (Priestia megaterium) | diameter of the inhibition zone (DIZ) (Bacillus mycoides) | diameter of the inhibition zone (DIZ) (Bacillus cereus) | diameter of the inhibition zone (DIZ) (Staphylococcus aureus) | diameter of the inhibition zone (DIZ) (Micrococcus luteus [2]) | zone of inhibition at 50000 µg/mL (Penicillium chrysogenum) [mm] | zone of inhibition at 50000 µg/mL (Bacillus subtilis) [mm] | zone of inhibition at 50000 µg/mL (Bacillus) [mm] | zone of inhibition at 50000 µg/mL (Priestia megaterium) [mm] | zone of inhibition at 50000 µg/mL (Bacillus mycoides) [mm] | zone of inhibition at 50000 µg/mL (Bacillus cereus) [mm] | zone of inhibition at 50000 µg/mL (Acinetobacter johnsonii) [mm] | zone of inhibition at 50000 µg/mL (Staphylococcus aureus) [mm] | zone of inhibition at 50000 µg/mL (Micrococcus luteus [2]) [mm] | zone of inhibition at 50000 µg/mL (Micrococcus luteus [3]) [mm] | zone of inhibition at 50000 µg/mL (Escherichia coli) [mm] | zone of inhibition at 50000 µg/mL (Candida tropicalis) [mm] | zone of inhibition at 50000 µg/mL (Saccharomyces cerevisiae) [mm] | other results
1 | CC[C@H](CO)N1C(=O)c2cccc3cccc(c23)C1=O | > 18.6 | inactive | inactive | inactive | inactive | inactive | inactive | 10 | – | – | – | – | – | – | – | – | – | – | – | – | diameter of the inhibition zone (DIZ) (Bacillus): inactive; diameter of the inhibition zone (DIZ) (Acinetobacter johnsonii): inactive; diameter of the inhibition zone (DIZ) (Micrococcus luteus [3]): inactive; diameter of the inhibition zone (DIZ) (Escherichia coli): inactive; diameter of the inhibition zone (DIZ) (Candida tropicalis): inactive; diameter of the inhibition zone (DIZ) (Saccharomyces cerevisiae): inactive
2 | CC[C@H](CO)NCc1cccc2ccccc12 | 21.8 (≈ 5 µg/mL) | – | – | – | – | – | – | 22 | 17 | 18 | 10 | 18 | 15 | 20 | 16 | 13 | 17 | 28 | 30 | 32 | –
3 | CC[C@H](CO)n1cnc2ccccc2c1=O | 22.9 (≈ 5 µg/mL) | inactive | inactive | inactive | inactive | inactive | inactive | – | – | 14 | – | – | – | 14 | – | – | – | – | – | – | diameter of the inhibition zone (DIZ) (Micrococcus luteus [3]): inactive; diameter of the inhibition zone (DIZ) (Escherichia coli): inactive; diameter of the inhibition zone (DIZ) (Candida tropicalis): inactive; diameter of the inhibition zone (DIZ) (Saccharomyces cerevisiae): inactive; diameter of the inhibition zone (DIZ) (Penicillium chrysogenum): inactive
4 | CC[C@H](CO)NC1c2ccccc2-c2ccccc21 | 19.7 (≈ 5 µg/mL) | inactive | – | – | inactive | – | – | 20 | – | 15 | 22 | 17 | – | 16 | 12 | 17 | 17 | 12 | 17 | 22 | –
5 | CC[C@H](CO)NCc1ccc(-c2ccccc2)cc1 | > 19.6 | – | – | – | – | – | – | 40 | 18 | 18 | 19 | 18 | 15 | 20 | 20 | 17 | 17 | 28 | 18 | 18 | –
6 | CC[C@H](CO)NCc1ccc2ccccc2c1 | > 21.8 | – | – | – | – | – | – | 35 | 19 | 19 | 17 | 17 | 14 | 17 | 19 | 17 | 19 | 22 | 10 | 10 | –
